Inhibition and reduction in viability data for six compounds are collected here from ChEMBL document CHEMBL1828608, “A chrysin analog exhibited strong inhibitory activities against both PGE2 and NO production” (Eur J Med Chem, 2011).

Data set [1] has as its target T1, Prostaglandin G/H synthase 2 (Mus musculus) (UniProt Q05769).
T1 sequence (whole entry): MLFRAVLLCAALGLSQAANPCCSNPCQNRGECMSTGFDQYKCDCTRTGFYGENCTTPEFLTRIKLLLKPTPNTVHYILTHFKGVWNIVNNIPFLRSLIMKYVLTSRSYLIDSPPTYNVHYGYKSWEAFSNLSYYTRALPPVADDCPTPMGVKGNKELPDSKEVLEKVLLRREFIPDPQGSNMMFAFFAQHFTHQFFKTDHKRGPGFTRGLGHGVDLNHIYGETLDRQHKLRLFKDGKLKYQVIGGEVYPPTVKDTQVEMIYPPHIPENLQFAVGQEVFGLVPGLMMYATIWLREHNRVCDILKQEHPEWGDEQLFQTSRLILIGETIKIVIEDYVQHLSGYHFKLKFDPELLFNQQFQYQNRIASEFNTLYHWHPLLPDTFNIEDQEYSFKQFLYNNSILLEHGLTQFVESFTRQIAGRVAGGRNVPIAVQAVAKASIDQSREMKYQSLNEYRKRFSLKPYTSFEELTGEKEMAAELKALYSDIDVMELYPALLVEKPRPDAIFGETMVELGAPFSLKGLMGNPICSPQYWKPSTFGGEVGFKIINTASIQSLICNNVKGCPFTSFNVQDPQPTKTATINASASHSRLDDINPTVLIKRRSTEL
As to the kind of experiment: Inhibition of COX2-mediated PGE2 production in LPS-induced mouse RAW264.7 cells at 10 uM after 24 hrs by ELISA. Format: cell-based. The method, boiled down: (§1)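 RAW 264.7 cells in DMEM with 10% FBS and 1% antibiotics at 37 °C, 5% CO₂, plated at 2 × 10⁵ cells/well and pre-incubated 2 h. Compound and LPS were then added together for 24 h. Medium readouts: for NO, nitrite by Griess reagent at OD 550 nm; for PGE₂, commercial ELISA.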
(An ELISA detects its analyte on a solid surface through an enzyme-linked reagent.)

Data set [2] deals with T2, Nitric oxide synthase, inducible (Mus musculus) (UniProt P29477).
T2 sequence (whole entry): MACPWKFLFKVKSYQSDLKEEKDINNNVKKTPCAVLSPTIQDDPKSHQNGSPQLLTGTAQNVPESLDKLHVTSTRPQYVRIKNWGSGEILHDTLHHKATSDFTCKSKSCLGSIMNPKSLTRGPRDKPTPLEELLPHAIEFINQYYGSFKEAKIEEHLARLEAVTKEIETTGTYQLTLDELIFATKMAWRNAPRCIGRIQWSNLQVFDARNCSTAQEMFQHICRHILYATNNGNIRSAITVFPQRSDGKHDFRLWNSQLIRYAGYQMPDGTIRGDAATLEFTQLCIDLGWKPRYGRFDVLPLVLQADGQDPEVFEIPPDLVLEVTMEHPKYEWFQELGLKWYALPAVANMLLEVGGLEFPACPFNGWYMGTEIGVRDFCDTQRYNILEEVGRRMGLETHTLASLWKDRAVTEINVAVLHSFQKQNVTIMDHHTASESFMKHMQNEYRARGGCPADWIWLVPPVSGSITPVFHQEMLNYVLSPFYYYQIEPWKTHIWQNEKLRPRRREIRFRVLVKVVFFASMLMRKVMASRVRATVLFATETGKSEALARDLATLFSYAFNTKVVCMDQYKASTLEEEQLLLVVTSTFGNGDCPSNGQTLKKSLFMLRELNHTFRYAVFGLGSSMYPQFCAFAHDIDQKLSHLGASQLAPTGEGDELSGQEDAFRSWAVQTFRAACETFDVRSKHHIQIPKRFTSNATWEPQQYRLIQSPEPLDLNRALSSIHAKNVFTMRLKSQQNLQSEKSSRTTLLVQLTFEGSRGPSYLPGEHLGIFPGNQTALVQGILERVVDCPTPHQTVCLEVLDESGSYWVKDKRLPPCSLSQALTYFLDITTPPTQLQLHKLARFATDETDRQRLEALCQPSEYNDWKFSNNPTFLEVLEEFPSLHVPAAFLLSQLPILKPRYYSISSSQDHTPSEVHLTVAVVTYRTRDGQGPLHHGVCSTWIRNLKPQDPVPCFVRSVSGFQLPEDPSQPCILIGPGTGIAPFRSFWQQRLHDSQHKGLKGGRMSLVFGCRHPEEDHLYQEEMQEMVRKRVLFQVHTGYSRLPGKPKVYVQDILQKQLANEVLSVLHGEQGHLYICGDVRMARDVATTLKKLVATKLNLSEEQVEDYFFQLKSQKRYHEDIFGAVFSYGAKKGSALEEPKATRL
As to the kind of experiment: Inhibition of iNOS-mediated NO production in LPS-induced mouse RAW264.7 cells at 10 uM after 24 hrs by griess method. The format is cell-based. The method, boiled down: as §1
(In general: Griess reagent forms a coloured azo dye with nitrite.)

A short description of data set [3]: Cytotoxicity against mouse RAW264.7 cells assessed as reduction in cell viability at 10 uM after 24 hrs by MTT assay. (Tetrazolium assays rely on reduction of a dye to a coloured formazan, in cell work by metabolically active cells.)

Broadly, the inhibition is the change of the read-out against control, counted positive when it falls. Higher therefore signals a response far below the control. For `O=c1cc(-c2ccccc2)oc2c(-c3ccoc3)c(O)cc(O)c12`, the figures for the inhibition in data set [1] and in data set [2] were 26.7% and 8.3%, respectively. For the same compound, the reduction in viability at 24 h, 10 µM in data set [3] is under 10%.

With `O=c1cc(-c2ccccc2)oc2c(-c3cccnc3)c(O)cc(O)c12`, the inhibition stood at 48.1% in data set [1] and 16.7% in data set [2]. Moreover, the reduction in viability at 24 h, 10 µM in data set [3] was under 10%.

Consider `Cc1c(O)cc(O)c2c(=O)cc(-c3ccccc3)oc12`, for which the inhibition turned out to be 44.3% in data set [1] and 3.7% in data set [2]. The reduction in viability at 24 h, 10 µM in data set [3] is under 10%.

On to `O=c1cc(-c2ccccc2)oc2c(-c3ccncc3)c(O)cc(O)c12`, for which the inhibition in data set [1] turned out to be 92.4%; in data set [2] it was 29.1%. The reduction in viability at 24 h, 10 µM in data set [3] is under 10%.

Turning to `O=c1cc(-c2ccccc2)oc2cc(O)cc(O)c12`, the inhibition in data set [1] was 74%; in data set [2] it was 8.9%.

`O=c1cc(-c2ccccc2)oc2c(-c3ccsc3)c(O)cc(O)c12`: the results for the inhibition in data set [1] and in data set [2] were 31.4% and 7.6%, respectively. In addition, in data set [3], the reduction in viability at 24 h, 10 µM was under 10%.
